From ChEMBL document CHEMBL3612017, “Rigidified A3 Adenosine Receptor Agonists: 1-Deazaadenine Modification Maintains High in Vivo Efficacy” (ACS Med Chem Lett, 2015)

Key:
[1] = target: T1, Adenosine receptor A1 (Homo sapiens) (UniProt P30542); test: Displacement of [3H]N6-R-phenylisopropyladenosine from human adenosine A1 receptor expressed in CHO cell membranes at 10 uM
T1 sequence (whole entry): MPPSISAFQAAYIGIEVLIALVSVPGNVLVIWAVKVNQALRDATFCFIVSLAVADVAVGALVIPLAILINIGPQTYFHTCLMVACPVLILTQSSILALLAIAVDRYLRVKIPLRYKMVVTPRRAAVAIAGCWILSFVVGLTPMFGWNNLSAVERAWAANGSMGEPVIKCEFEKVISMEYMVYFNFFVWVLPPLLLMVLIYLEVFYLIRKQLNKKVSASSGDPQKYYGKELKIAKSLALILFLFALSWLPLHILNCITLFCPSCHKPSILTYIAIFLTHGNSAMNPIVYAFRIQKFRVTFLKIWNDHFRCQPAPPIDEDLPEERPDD
Procedure, shortened: (§1)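 Radioligand binding at the human receptor subtypes. Nonspecific binding was defined with adenosine 5′-N-ethyluronamide (10 μM). Ki values came from displacement curves, mean ± SEM, n = 3 unless noted. Single-point data were expressed as % inhibition of binding at 10 μM.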

[2] = target: Adenosine receptor A2a (Homo sapiens) (UniProt P29274); test: Displacement of [3H]2-[p-(2-carboxyethyl)phenyl-ethylamino]-5'-Nethylcarboxamidoadenosine from human adenosine A2A receptor expressed in HEK293 cell membranes at 10 uM; procedure, shortened: as §1
Adenosine receptor A3 [3] = target: T2, Adenosine receptor A3 (Homo sapiens, UniProt P0DMS8); test: Displacement of [125I]N6-(4-amino-3-iodobenzyl)adenosine-5'-N-methyluronamide from human adenosine A3 receptor expressed in CHO cell membranes
T2 sequence (P0DMS8 whole entry): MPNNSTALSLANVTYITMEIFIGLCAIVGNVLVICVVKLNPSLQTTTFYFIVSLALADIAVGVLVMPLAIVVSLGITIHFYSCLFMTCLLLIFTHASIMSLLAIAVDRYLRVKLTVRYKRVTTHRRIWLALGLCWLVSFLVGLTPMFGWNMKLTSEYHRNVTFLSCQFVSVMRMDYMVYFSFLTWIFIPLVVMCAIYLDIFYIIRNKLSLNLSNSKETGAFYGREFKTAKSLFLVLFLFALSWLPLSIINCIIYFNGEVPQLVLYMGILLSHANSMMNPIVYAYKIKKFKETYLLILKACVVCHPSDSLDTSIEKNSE

[4] = target: T3, Adenosine receptor A2b (Homo sapiens) (UniProt P29275); test: Displacement of [3H]MRS1754 from human adenosine A2B receptor expressed in HEK293 cell membranes at 10 uM
T3 sequence (whole entry): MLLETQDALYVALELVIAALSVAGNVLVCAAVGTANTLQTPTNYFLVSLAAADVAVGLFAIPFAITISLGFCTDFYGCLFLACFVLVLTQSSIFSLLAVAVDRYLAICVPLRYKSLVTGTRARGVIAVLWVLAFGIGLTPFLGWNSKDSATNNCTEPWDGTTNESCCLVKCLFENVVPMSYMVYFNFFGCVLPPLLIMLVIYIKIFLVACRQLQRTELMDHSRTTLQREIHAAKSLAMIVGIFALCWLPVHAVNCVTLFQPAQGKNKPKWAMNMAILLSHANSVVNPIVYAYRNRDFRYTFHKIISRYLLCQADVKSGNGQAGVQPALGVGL

Adenosine receptor A3 [5] = target: T4, Adenosine receptor A3 (Mus musculus, UniProt Q61618); test: Binding affinity to mouse adenosine A3 receptor expressed in HEK293 cell membranes
T4 sequence (Q61618 whole entry): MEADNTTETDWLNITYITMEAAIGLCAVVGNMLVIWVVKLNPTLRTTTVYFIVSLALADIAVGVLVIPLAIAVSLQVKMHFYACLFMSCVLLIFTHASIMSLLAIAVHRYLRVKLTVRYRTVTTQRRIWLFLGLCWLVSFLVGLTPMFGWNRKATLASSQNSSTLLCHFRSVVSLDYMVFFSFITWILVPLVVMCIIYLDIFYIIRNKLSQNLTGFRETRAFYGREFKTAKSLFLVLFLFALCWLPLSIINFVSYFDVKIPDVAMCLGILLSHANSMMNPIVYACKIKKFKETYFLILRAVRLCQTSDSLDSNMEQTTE
Procedure, shortened: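 Radioligand binding used membranes of HEK293 cells expressing the mouse or the canine A3 receptor.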

Adenosine receptor A3 [6] = target: T5, Adenosine receptor A3 (Canis lupus familiaris, UniProt Q28309); test: Binding affinity to canine adenosine A3 receptor expressed in HEK293 cell membranes
T5 sequence (Q28309 whole entry): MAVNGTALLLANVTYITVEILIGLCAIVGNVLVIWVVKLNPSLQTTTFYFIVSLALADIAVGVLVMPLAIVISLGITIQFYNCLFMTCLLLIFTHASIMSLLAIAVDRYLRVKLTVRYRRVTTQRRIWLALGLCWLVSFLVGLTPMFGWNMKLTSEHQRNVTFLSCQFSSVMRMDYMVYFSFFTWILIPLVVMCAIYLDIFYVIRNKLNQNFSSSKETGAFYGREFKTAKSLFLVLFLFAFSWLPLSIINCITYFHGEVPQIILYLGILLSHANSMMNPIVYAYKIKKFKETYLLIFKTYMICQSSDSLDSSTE
Procedure, shortened: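 Radioligand binding used membranes of HEK293 cells expressing the mouse or the canine A3 receptor. Affinities were given as Ki in nM, mean ± SEM, n = 3.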

[7] = target: 5-hydroxytryptamine receptor 2B (Homo sapiens, UniProt P41595); test: Binding affinity to 5HT2B receptor (unknown origin)
Adenosine receptor A3 [8] = target: T2, Adenosine receptor A3; test: Agonist activity at human adenosine A3 receptor expressed in CHO cells assessed as inhibition of cAMP production; assay type: functional, cell-based
Procedure, shortened: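 Read-out was inhibition of cyclic AMP production in membranes prepared from CHO cells expressing the human A3 receptor. The value is an EC50 with full agonism assessed.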

Mus musculus [9] = test: Analgesic activity in mouse chronic constriction injury model of neuropathic pain assessed as protection of ipsilateral hind paw mechanoallodynia of sciatic nerve at 0.3 to 30 umol/kg administered through oral gavage at point of peak pain on day 7 relative to control measured at 1 hr; assay type: functional
Procedure, shortened: (§2)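 Mice had sciatic nerve chronic constriction injury. Compound was given by oral gavage on day 7, at peak pain. Mechanoallodynia was scored on the ipsilateral and contralateral hind paws at the 1 h and 3 h time points, as % protection. n = 4 per group, some n = 3.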

Mus musculus [10] = test: Analgesic activity in mouse chronic constriction injury model of neuropathic pain assessed as protection of ipsilateral hind paw mechanoallodynia of sciatic nerve at 0.3 to 30 umol/kg administered through oral gavage at point of peak pain on day 7 measured at 3 hrs; assay type: functional; procedure, shortened: as §2
Mus musculus [11] = test: Analgesic activity in mouse chronic constriction injury model of neuropathic pain assessed as time of peak protection at 0.3 to 30 umol/kg administered through oral gavage at point of peak pain on day 7; assay type: functional; procedure, shortened: as §2
Mus musculus [12] = test: Analgesic activity in mouse chronic constriction injury model of neuropathic pain assessed as time duration protection hind paw mechanoallodynia of sciatic nerve at 3 umol/kg administered through oral gavage at point of peak pain on day 7; assay type: functional
Procedure, shortened: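 In CCI mice, 3 μmol/kg was given p.o. on day 7. The time course of protection against hind paw mechanoallodynia was followed, n = 4. Data were mean ± SEM, analysed by two-tailed two-way ANOVA with Bonferroni comparisons versus day 0.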

Mus musculus [13] = test: Effect on contralateral side hind paw in mouse chronic constriction injury model of neuropathic pain at 0.3 to 30 umol/kg administered through oral gavage at point of peak pain on day 7; assay type: ADME, organism-based; settings: in vivo; procedure, shortened: as §2
Adenosine receptor A1 = target: T6, Adenosine receptor A1 (Homo sapiens, UniProt P30542); test: Displacement of [3H]N6-R-phenylisopropyladenosine from human adenosine A1 receptor expressed in CHO cell membranes; procedure, shortened: as §1
T6 sequence (P30542 whole entry): T1 sequence (whole entry)

Mus musculus [14] = test: Analgesic activity in intraperitoneally dosed mouse chronic constriction injury model of neuropathic pain; assay type: functional; settings: ip
Mus musculus [15] = test: Analgesic activity in intraperitoneally dosed mouse chronic constriction injury model of neuropathic pain assessed as time of peak protection; assay type: functional
Mus musculus [16] = test: Analgesic activity in mouse chronic constriction injury model of neuropathic pain assessed as protection of ipsilateral hind paw mechanoallodynia of sciatic nerve at 0.3 to 30 umol/kg administered through oral gavage at point of peak pain on day 7; assay type: functional; settings: 168 h; procedure, shortened: as §2
[17] = Aqueous solubility of the compound; assay type: physicochemical; settings: buffer

Adenosine receptor A2a (Homo sapiens), sequence (P29274 whole entry): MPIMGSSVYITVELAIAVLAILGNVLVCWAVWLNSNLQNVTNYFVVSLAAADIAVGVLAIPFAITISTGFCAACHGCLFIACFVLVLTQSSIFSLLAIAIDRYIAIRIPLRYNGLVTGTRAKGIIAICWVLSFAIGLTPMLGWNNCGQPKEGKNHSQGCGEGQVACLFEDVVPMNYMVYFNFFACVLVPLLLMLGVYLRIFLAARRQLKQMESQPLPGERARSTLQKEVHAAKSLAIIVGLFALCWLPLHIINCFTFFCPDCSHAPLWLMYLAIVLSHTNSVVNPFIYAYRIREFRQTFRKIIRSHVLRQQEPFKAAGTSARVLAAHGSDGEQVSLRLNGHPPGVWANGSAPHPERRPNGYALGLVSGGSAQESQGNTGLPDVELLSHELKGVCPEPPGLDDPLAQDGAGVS
5-hydroxytryptamine receptor 2B, sequence (P41595 whole entry): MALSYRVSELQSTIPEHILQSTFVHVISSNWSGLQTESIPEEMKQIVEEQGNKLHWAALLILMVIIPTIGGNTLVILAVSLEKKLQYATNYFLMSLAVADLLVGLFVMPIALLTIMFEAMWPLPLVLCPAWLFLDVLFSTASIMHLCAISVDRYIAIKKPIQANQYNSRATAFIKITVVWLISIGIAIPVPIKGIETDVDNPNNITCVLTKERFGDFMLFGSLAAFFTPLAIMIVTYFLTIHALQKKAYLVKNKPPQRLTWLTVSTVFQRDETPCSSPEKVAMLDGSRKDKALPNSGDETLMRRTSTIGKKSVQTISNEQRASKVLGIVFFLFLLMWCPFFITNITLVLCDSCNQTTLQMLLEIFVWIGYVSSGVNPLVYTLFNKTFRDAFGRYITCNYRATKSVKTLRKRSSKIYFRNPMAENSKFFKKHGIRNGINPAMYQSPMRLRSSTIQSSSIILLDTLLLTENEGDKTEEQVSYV

Compound | inhibition [1] | inhibition [2] | Ki (Adenosine receptor A3 [3]) | Ki (Adenosine receptor A3 [5]) | Ki (Adenosine receptor A3 [6]; read-out: Ki) | Emax (Mus musculus [9]) | Activity (Mus musculus [10]) | Time (Mus musculus [11]) | Activity (Mus musculus [13]) | Ki (Adenosine receptor A1) | further results
CCNc1cc(C#Cc2ccc(Cl)s2)nc2c1ncn2[C@H]1[C@H](O)[C@H](O)[C@]2(C(=O)NC)C[C@H]12 | 10% | 0% | 1.7 nM | 16 nM | 49 nM | 93% | 84% | 1 h | Non-toxic | – | inhibition [4]: 17%; Ki ([7]; read-out: Ki): 2500 nM; EC50 (Adenosine receptor A3 [8]): 1.5 nM; Time (Mus musculus [12]): 5 h
CCCNc1cc(C#Cc2ccc(Cl)s2)nc2c1ncn2[C@H]1[C@H](O)[C@H](O)[C@]2(C(=O)NC)C[C@H]12 | – | 11% | 38 nM | – | – | – | – | – | – | 2440 nM | –
CNC(=O)[C@@]12C[C@@H]1[C@@H](n1cnc3c(NC)cc(C#Cc4ccc(Cl)s4)nc31)[C@H](O)[C@@H]2O | 15% | 8% | 3 nM | 31 nM | 75 nM | 91% | 80% | 1 h | Non-toxic | – | –
CNC(=O)[C@@]12C[C@@H]1[C@@H](n1cnc3c(NC4CC4)cc(C#Cc4ccc(Cl)s4)nc31)[C@H](O)[C@@H]2O | 26% | 11% | 10 nM | – | – | – | – | – | – | – | –
CNC(=O)[C@@]12C[C@@H]1[C@@H](n1cnc3c(NCC4CC4)nc(-n4cc(-c5ccc(Cl)s5)nn4)nc31)[C@H](O)[C@@H]2O | – | 44% | 9.4 nM | – | – | – | – | – | – | 1350 nM | –
NCC1(CC(=O)O)CCCCC1 [GABAPENTIN] | – | – | – | – | – | – | – | – | – | – | ED50 (Mus musculus [14]): 140 µmol/kg; Time (Mus musculus [15]): 1 h
CNC(=O)[C@@]12C[C@@H]1[C@@H](n1cnc3c(NC)nc(C#Cc4ccc(Cl)s4)nc31)[C@H](O)[C@@H]2O | – | – | – | – | – | 93% | 46% | 1 h | Non-toxic | – | Ki (Adenosine receptor A3 [6]): 8.5 nM; ED50 (Mus musculus [16]): 0.73 µmol/kg
CNC(=O)[C@@]12C[C@@H]1[C@@H](n1cnc3c(NCC4CCC4)nc(-n4cc(-c5ccc(Cl)s5)nn4)nc31)[C@H](O)[C@@H]2O | – | 42% | 21 nM | – | – | – | – | – | – | 710 nM | solubility [17]: Insoluble
CCCNc1nc(C#Cc2ccc(Cl)s2)nc2c1ncn2[C@H]1[C@H](O)[C@H](O)[C@]2(C(=O)NC)C[C@H]12 | 22% | 34% | 1.1 nM | 6.8 nM | 5.8 nM | 95% | 93% | 1 h | Non-toxic | – | inhibition [4]: 34%; Ki [7]: Not Active
